Test [1] deals with AMP-activated protein kinase, AMPK (Homo sapiens) (UniProt P54646+O43741+P54619+Q9UGJ0+Q9Y478+Q13131+Q9UGI9). In words: Inhibition of AMPK (unknown origin) at 1 uM relative to control. Format: protein-complex assay. A digest of the protocol: (§1)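 Single-point screen of each compound against a panel of 59 protein kinases, at 1 or 10 μM. The panel data are also summarised as a rescaled geometric mean selectivity score.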

Test [2] has as its target Tyrosine-protein kinase BTK (Homo sapiens) (UniProt Q06187). In words: Inhibition of BTK (unknown origin) at 1 uM relative to control. A digest of the protocol:
as §1

In test [3] the target is Serine/threonine-protein kinase Chk2 (Homo sapiens) (UniProt O96017). In words: Inhibition of CHK2 (unknown origin) at 1 uM relative to control. A digest of the protocol: as §1
Sequence of Serine/threonine-protein kinase Chk2 (Homo sapiens) (O96017 whole entry): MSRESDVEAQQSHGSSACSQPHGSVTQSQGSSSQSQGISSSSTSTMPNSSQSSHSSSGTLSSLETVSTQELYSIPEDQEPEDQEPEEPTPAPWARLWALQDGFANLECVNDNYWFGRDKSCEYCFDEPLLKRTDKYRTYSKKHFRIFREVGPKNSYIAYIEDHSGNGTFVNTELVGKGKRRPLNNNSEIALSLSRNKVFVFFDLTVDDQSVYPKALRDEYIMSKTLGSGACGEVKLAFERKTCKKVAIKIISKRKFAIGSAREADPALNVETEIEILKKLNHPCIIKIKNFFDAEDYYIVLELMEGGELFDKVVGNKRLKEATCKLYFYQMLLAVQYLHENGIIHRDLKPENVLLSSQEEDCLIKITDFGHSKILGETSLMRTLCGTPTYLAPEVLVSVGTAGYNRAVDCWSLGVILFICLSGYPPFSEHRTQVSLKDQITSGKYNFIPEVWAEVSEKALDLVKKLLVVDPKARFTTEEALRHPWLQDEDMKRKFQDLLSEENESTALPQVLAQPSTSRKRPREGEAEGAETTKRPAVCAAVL
Test [4] addresses T1, Eukaryotic elongation factor 2 kinase (Homo sapiens) (UniProt O00418).
T1 sequence (whole entry): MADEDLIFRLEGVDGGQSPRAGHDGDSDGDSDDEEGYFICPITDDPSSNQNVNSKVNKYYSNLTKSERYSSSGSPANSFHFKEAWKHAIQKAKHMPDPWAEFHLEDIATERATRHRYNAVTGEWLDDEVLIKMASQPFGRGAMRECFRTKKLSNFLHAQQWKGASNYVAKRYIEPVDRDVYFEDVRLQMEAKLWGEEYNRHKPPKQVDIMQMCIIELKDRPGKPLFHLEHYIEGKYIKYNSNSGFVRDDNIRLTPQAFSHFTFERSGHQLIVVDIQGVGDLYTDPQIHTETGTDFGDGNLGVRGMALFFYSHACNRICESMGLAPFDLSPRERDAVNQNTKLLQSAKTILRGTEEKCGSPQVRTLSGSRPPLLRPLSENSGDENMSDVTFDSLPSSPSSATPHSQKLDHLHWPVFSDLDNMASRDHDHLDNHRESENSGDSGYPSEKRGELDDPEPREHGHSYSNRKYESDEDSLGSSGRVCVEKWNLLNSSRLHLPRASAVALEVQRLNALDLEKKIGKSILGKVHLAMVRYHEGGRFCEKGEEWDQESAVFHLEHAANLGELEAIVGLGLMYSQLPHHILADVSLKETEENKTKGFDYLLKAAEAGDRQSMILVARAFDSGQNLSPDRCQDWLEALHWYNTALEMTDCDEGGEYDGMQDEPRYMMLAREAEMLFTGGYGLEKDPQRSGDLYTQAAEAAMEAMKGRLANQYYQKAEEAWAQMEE
In words: Inhibition of EF2K (unknown origin) at 1 uM relative to control. A digest of the protocol:
as §1

Test [5] addresses T2, Protein kinase C zeta type (Homo sapiens) (UniProt Q05513).
T2 sequence (whole entry): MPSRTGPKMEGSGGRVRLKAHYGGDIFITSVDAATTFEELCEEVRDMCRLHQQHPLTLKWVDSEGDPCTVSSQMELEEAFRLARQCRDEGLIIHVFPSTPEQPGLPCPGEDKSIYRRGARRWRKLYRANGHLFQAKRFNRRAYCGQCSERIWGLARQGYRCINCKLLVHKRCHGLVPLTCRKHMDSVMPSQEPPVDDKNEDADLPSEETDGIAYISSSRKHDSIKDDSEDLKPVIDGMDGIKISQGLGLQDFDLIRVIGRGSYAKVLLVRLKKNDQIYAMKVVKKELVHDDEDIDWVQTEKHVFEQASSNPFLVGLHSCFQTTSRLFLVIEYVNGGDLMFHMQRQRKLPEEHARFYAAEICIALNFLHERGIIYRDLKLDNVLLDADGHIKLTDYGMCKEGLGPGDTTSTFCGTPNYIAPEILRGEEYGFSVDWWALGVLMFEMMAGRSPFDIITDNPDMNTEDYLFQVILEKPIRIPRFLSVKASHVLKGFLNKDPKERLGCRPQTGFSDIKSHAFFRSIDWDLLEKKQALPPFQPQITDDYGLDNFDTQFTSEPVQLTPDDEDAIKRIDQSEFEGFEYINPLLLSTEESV
In words: Inhibition of PKCz (unknown origin) at 1 uM relative to control. A digest of the protocol: (§2)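 Single-concentration screen of each compound against a 59-protein-kinase panel, run at 10 µM or 1 µM. Activity relative to control is shown as a heat map across the panel.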

Test [6] has as its target T3, Ephrin type-B receptor 3 (Homo sapiens) (UniProt P54753).
T3 sequence (whole entry): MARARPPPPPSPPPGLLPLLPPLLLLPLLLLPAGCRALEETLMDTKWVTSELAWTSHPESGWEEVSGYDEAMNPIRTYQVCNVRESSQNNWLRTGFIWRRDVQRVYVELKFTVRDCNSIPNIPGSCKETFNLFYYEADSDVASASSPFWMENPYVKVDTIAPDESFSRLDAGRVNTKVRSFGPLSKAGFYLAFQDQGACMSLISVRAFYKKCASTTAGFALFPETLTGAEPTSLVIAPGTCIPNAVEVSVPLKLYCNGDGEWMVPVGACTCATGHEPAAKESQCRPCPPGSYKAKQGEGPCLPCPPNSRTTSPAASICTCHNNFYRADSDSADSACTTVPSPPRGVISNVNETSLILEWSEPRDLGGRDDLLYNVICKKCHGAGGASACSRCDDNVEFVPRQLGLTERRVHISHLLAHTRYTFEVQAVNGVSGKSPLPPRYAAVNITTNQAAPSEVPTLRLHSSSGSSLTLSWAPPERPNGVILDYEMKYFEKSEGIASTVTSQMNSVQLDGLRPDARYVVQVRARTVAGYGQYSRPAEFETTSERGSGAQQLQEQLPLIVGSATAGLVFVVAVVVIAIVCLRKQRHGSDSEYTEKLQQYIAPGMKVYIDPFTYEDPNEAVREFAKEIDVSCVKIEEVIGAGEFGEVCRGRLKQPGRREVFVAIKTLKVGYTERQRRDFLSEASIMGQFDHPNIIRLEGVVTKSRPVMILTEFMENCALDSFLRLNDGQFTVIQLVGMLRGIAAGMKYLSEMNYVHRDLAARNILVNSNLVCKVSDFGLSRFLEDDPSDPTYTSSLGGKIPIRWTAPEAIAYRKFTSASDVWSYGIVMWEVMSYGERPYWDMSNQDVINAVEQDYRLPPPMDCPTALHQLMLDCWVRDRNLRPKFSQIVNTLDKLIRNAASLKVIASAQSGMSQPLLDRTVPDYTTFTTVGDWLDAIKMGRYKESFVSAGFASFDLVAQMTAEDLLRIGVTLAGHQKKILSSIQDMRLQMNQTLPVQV
In words: Inhibition of EPHB3 (unknown origin) at 10 uM relative to control. In outline:
as §1

In test [7] the target is Fibroblast growth factor receptor 1 (Homo sapiens) (UniProt P11362). In words: Inhibition of FGFR1 (unknown origin) at 10 uM relative to control. In outline: as §1
Sequence of Fibroblast growth factor receptor 1 (Homo sapiens) (P11362 22-822 limits assumed): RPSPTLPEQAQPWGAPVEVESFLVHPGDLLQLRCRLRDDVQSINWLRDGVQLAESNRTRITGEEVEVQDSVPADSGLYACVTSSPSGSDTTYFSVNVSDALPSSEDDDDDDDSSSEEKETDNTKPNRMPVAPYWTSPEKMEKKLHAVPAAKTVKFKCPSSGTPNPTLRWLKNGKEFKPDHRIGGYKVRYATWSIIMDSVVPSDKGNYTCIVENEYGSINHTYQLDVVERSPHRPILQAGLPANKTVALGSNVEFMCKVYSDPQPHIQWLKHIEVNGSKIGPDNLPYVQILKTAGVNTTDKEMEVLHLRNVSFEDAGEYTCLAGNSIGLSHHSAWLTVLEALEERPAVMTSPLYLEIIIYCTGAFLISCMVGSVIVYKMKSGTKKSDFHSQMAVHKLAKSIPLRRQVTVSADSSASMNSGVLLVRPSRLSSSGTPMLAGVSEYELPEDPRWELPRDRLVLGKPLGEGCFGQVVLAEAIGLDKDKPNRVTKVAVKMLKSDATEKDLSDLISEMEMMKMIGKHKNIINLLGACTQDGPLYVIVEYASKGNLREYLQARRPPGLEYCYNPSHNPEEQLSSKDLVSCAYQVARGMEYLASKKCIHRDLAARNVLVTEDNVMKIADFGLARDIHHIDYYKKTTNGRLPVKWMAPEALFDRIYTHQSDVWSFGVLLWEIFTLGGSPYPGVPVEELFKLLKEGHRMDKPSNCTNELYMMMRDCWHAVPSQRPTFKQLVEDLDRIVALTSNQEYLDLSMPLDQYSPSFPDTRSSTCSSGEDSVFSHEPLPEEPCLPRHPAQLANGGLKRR
Test [8] concerns the target RAC-beta serine/threonine-protein kinase (Homo sapiens) (UniProt P31751). In words: Inhibition of PKBb (unknown origin) at 10 uM relative to control. A digest of the protocol:
as §2

The results in this text go back to ChEMBL document CHEMBL4330096, “Discovery of potent and selective 5-azaindazole inhibitors of leucine-rich repeat kinase 2 (LRRK2) - Part 1” (Bioorg Med Chem Lett, 2019).

Sequence of RAC-beta serine/threonine-protein kinase (Homo sapiens) (P31751 whole entry): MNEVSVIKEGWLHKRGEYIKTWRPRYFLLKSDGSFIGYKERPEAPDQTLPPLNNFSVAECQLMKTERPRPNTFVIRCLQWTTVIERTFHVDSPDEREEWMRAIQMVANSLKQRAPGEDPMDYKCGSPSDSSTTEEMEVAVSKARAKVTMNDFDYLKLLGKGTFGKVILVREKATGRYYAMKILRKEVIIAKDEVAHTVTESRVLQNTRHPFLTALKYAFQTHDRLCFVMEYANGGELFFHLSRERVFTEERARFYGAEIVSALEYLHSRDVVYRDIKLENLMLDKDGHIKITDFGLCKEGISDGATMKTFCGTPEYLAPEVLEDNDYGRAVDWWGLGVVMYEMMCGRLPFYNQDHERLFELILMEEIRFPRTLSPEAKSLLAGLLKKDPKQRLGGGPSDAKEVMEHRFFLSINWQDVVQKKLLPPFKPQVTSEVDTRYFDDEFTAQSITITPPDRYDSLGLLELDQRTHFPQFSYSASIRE
Sequence of Tyrosine-protein kinase BTK (Homo sapiens) (Q06187 whole entry): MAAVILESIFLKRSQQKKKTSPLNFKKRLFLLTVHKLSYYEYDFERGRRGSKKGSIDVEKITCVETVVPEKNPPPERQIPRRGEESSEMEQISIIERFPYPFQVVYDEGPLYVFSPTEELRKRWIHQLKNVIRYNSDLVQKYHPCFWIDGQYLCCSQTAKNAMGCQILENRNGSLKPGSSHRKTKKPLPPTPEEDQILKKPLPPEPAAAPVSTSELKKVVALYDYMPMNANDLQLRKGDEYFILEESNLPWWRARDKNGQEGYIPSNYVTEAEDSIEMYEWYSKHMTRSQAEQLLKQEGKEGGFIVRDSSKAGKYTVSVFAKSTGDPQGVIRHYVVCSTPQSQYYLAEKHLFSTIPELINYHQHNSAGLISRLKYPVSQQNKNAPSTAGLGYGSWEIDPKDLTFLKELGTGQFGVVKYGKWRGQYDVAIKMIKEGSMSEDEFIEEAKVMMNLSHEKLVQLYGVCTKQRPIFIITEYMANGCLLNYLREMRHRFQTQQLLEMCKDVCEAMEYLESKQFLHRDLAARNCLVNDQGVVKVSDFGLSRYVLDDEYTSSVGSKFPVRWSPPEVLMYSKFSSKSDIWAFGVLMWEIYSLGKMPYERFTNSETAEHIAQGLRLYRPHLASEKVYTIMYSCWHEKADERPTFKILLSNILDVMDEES

Regarding `CC(C)n1cc(-c2n[nH]c3ccnc(OC4CCOCC4)c23)cn1`, the inhibition (usually the relative decrease from the control value, in per cent) in test [1] stood at 19%; in test [2], 39%; in test [3] it was 29%; in test [4] it was 0%; in test [5] it was 14%.
As for `Cc1n[nH]c2ccnc(NC3CCCCC3)c12`, the inhibition in test [6] came to 39%; in test [7], 69%; in test [8] it was 24%.
In the case of `Cc1n[nH]c2ccnc(OC3CCCCC3)c12`, the inhibition in test [6] turned out to be 92%; in test [7], 84%; in test [8], 28%.
For `Cc1n[nH]c2ccnc(Nc3ccccc3F)c12`, in that order: 39%, 66% and 15%.
For `c1cc(-c2n[nH]c3ccnc(OC4CCOCC4)c23)cc(N2CCOCC2)n1`, the inhibition came to 0% in test [1]; 51% in test [2]; 0% in test [3]; 9% in test [4]; 1% in test [5].
